Screening results (PubChem)
TAAR1 agonist – human TAAR1 agonism | Q96RJ0 | CHO RD-HGA16 TAAR1, Fluo-8 calcium fluorescence; vehicle wells 0%, saturating PEA agonist 100% | activation, % at 3 µM | actives 0.99% (n = 360,000) | AID 624467;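 active = activation above the mean activation of all test compounds in the run plus 3 SD, cut at about 38% in these data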
Target sequence (Q96RJ0 whole entry, looked up): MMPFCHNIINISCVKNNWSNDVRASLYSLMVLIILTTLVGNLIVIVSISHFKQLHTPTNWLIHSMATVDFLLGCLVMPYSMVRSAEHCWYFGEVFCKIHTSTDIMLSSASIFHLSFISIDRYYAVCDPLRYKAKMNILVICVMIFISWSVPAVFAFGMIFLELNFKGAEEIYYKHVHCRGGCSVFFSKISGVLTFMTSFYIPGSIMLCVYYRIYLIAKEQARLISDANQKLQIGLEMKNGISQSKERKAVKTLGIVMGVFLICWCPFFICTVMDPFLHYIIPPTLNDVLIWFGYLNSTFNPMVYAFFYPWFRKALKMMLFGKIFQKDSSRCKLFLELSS
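Test system: RD-HGA16 (CHO) cells co-expressing Gα16 and hTAAR1 / Benchmarks: DMSO vehicle as 0%, PEA at EC100 as 100% / Repeats: no replicates (n 1) / Measure: % activation from peak over basal fluorescence ratio, DMSO-to-PEA scaled / Timing: 17-24 h plating, Fluo-8 75 min 37 °C, 30 min RT / Technique: kinetic Fluo-8 calcium fluorescence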
TAAR1 antag – antagonists of human TAAR1; actives 1.5% (n = 360,000); Q96RJ0; inhibition, % at 3 µM; CHO RD-HGA16 TAAR1, Fluo-8 calcium fluorescence, antagonist; AID 624466;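 active = inhibition above a per-plate cutoff, the mean inhibition of test compounds on that plate plus 3 SD, cut at about 49% in these data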;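 note: 0% = DMSO plus EC80 beta-PEA response and 100% = DMSO alone without agonist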
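Test system: hTAAR1-expressing CHO RD-HGA16 cells, Gα16-coupled; Probe or stimulus: EC80 β-phenethylamine stimulus; Compound dosing: single nominal final test compound concentration of 3 µM; Timing: 140 s kinetic read after compound, 140 s after agonist; Signal: Fluo-8 calcium-sensitive fluorescence; Measure: % inhibition of agonist calcium response; Controls: DMSO and EC80 PEA controls.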
HTR2A ag – mouse HTR2A agonism via beta-arrestin recruitment | P35363 | CHO-K1 mHTR2A beta-arrestin complementation, luminescence; percent of 30 µM serotonin response | activation, % at 7.6 µM | actives 0.66% (n = 360,000);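 active = activation above a run cutoff, the mean activation of all tested compounds plus 3 SD, cut at about 14% in these data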;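 note: 0% = plate median of compound wells and 100% = 30 µM serotonin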
Beta2AR agonist – activates human beta-2 adrenergic receptor causing internalization. Am2.2-beta2AR cells, FAP receptor internalization, flow cytometry. actives 0.43% (n = 340,000). P07550. response, % (test concentration not listed);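 active = response above a set limit, near 3 SD of response in nonfluorescent compounds, cut at about 42% in these data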
MC4R ag barr – human MC4R agonism via beta-arrestin; activation, % at 8.9 µM; U2OS MC4R beta-arrestin complementation, luminescence; percent of melanotan II response, DMSO zero; actives 0.98% (n = 360,000); P32245;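 active = activation above a per-plate cutoff, the mean activation of sample wells on that plate plus 3 SD, cut at about 8% in these data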
Target sequence (P32245 whole entry, looked up): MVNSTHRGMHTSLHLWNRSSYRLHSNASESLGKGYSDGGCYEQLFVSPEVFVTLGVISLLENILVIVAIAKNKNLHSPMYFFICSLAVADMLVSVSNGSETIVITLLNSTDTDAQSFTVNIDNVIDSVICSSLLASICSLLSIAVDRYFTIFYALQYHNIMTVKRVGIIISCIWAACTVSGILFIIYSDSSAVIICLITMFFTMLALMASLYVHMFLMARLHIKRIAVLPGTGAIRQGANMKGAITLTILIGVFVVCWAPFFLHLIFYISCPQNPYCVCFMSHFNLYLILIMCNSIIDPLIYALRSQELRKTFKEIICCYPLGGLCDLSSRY
MC4R antag cAMP – blocks human MC4R cAMP signaling; P32245; MC4R-expressing cells, MTII-stimulated cAMP, LANCE TR-FRET; AID 540295; inhibition, % at 6.5 µM; actives 0.48% (n = 360,000);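 active = inhibition above its plate's cutoff, the mean of tested wells on that plate plus 3 SD, cut at about 29% in these data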;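 note: 0% = Melanotan II alone and 100% = Melanotan II plus saturating MCL0020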
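Assay system: U2OS cells stably expressing human melanocortin 4 receptor (MC4R) / Dosing: 6.5 µM / Timing: compound 30 min, challenge 1 h, detection 1 h / Measured by: Eu-cAMP/anti-cAMP TR-FRET, emission 671 nm / Replicates: singlicate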
* hit, by the source's call; nt = no result given. Compounds with a hit are over-represented: about 4.3% of the library has one in this group of screens.

SMILES | TAAR1 agonist | TAAR1 antag | HTR2A ag | Beta2AR agonist | MC4R ag barr | MC4R antag cAMP
COc1ccc(-n2nnnc2C(CCSC)N2CCC3(CC2)C(=O)NCN3c2ccccc2)cc1 (stereo unspecified) | 14 | 51* | 4 | nt | nt | nt
C/C(=N\NC(=O)c1ccccc1)c1c(O)n(C2CCCCC2)c(=O)[nH]c1=O | -4 | -21 | -6 | 4 | -1 | 3
CCN1C(=O)C(=Cc2ccc(N3CCOCC3)o2)C(=O)N(CC)C1=S | 40* | -2 | -2 | 6 | -3 | 5
O=C(Cn1nc(-c2ccccc2)ccc1=O)N1CCC2(CC1)OCCO2 | 2 | -19 | 0 | -3 | -1 | 15
C[C@]12CC[C@H](O)C[C@H]1CC[C@@H]1[C@@H]2C[C@@H](O)[C@]2(C)[C@@H](C3=CC(=O)OC3)CC[C@]12O | 1 | -20 | 1 | 3 | 24* | 2
CN(C)N=O | 0 | 11 | -1 | 10 | 1 | 6
CC(=O)OC1CC(OC2C(O)CC(OC3C(O)CC(OC4CCC5(C)C(CCC6C5CC(O)C5(C)C(C7=CC(=O)OC7)CCC65O)C4)OC3C)OC2C)OC(C)C1OC1OC(CO)C(O)C(O)C1O (stereo unspecified) | 0 | -10 | -5 | -139 | 24* | 2
Cc1c(NP(=O)(C(C)(C)C)C(C)(C)C)c(=O)n(-c2ccccc2)n1C | 5 | 12 | 3 | -4 | -2 | -2
COc1ccc(CCNCc2ccccc2)cc1 | 6 | -8 | 10 | -4 | -1 | -2
CCN(CCO)c1ccc(N=Cc2c(O)n(C)c(=S)[nH]c2=O)cc1 | 10 | 10 | 2 | 13 | 0 | -26
COc1ccc(Cl)cc1N=Cc1c(O)n(C)c(=O)n(C)c1=O | 0 | 3 | 3 | 57* | 0 | 0
NC1CC2CCCCC2CC1(O)c1ccccc1 (stereo unspecified) | 1 | -6 | 1 | nt | 1 | 3
C[C@@H]1O[C@@H](O[C@H]2C[C@@H](O)[C@]3(CO)[C@@H]4C(CC[C@]3(O)C2)[C@@]2(O)CC[C@H](C3COC(=O)C3)[C@@]2(C)C[C@H]4O)[C@H](O)[C@H](O)[C@H]1O (stereo partly specified) | 0 | -8 | -2 | 3 | 28* | -4
O=C1NC(=O)N(Cc2ccco2)C(=O)/C1=C/C=C/c1ccco1 | 2 | 28 | 2 | 85* | 0 | 3
Cc1cccc(OP(=O)(Nc2cccnc2)Oc2cccc(C)c2)c1 | 10 | 39 | -3 | 2 | 0 | 6
CCCCCCCCn1sccc1=O | 20 | 2 | 12 | 35 | -1 | 12
O=C1C(=O)c2ccccc2-c2ccccc21 | 6 | -4 | 12 | 103* | -1 | -26
CCOC(=O)[C@]12Cc3cc(Cl)ccc3[C@H]1N(C1CCCCC1)C(=O)c1cc(OC)ccc12 | 2 | 63* | 2 | nt | nt | nt
COC1CCCCC1NCCc1ccccc1 (stereo unspecified) | 38* | -22 | -1 | 2 | 1 | 13
CN(C)c1ccc(C2C3C=CC(C3)C2(C#N)C(=O)O)c(Br)c1 (stereo unspecified) | -1 | 5 | 8 | 3 | -1 | 0
CCc1cc(=O)oc2cc(OCC(=O)N3C[C@H]4C[C@@H](C3)c3cccc(=O)n3C4)c(Cl)cc12 | 1 | 4 | 0 | -13 | -3 | 18
FC(F)(F)c1ccccc1N1CC1c1ccncc1 (stereo unspecified) | 1 | -8 | 8 | -6 | 2 | 4
C[C@]12CC[C@H]3C(CCC4(O)CC(O)CC[C@]34C=O)C1=CC[C@H]2c1ccc(=O)oc1 (stereo partly specified) | 4 | -2 | 4 | 38 | 21* | 4
CCOC(=O)C1(c2ccccc2)CCN(CCC(C#N)(c2ccccc2)c2ccccc2)CC1 | -1 | 1 | -5 | 35 | 0 | 11
O=[N+]([O-])c1ccc(Cl)c([N+](=O)[O-])c1 | 1 | -6 | -1 | 59* | 1 | 27
SMILES | TAAR1 agonist | TAAR1 antag | HTR2A ag | Beta2AR agonist | MC4R ag barr | MC4R antag cAMP
c1ccc(CCNCc2cccs2)cc1 | 39* | -2 | 1 | 3 | -3 | 2
C=CCN1C(=O)NC(=O)/C(=C/C=C/c2ccccc2)C1=O | 14 | 22 | 1 | 75* | -2 | 14
COc1ccc(C(c2nnnn2Cc2ccccc2)N2CCC(n3c(=O)[nH]c4ccccc43)CC2)cc1 (stereo unspecified) | 12 | 39 | 7 | nt | nt | nt
Cc1ccc(S(=O)(=O)N2Cc3cc(-c4cccc(F)c4)ccc3-n3nncc3C2)cc1 | 0 | -3 | 0 | nt | nt | nt
Cn1c(O)c(C=NC2CCN(Cc3ccccc3)CC2)c(=O)n(C)c1=O | 0 | 2 | 2 | 1 | -1 | 13
O=C1NC(=O)N(Cc2ccccc2)C(=O)/C1=C\C=C\c1ccco1 | 31 | 17 | 3 | 67* | 1 | 23
C[C@]12CC[C@H](O)C[C@H]1CC[C@@H]1[C@@H]2CC[C@]2(C)[C@@H](C3=CC(=O)OC3)CC[C@]12O | 3 | -4 | 1 | -5 | 34* | 21
COC(=O)C1=C(c2ccc(F)cc2OCc2ccccc2)C[C@@H]2CC[C@H]1N2C(=O)NCCCc1ccccc1 | 6 | 30 | -11 | 4 | -4 | 9
COC1C(O)C(C)OC(OC2CCC3(C)C(CCC4C3C(O)CC3(C)C(C5=CC(=O)OC5)CCC43O)C2)C1O (stereo unspecified) | 2 | -13 | 5 | 8 | 18* | 3
O=[N+]([O-])c1ccc(O)c([N+](=O)[O-])c1 | 5 | -27 | 2 | 9 | -2 | 9
O=C(c1ccco1)c1cn(Cc2ccc(Cl)cc2)c2ccccc12 | 6 | 17 | -6 | -7 | -2 | -4
CC(=O)O[C@H]1[C@H]2O[C@]23[C@@H]2CC[C@]4(O)C[C@@H](O)CC[C@]4(C)C2CC[C@]3(C)[C@H]1c1ccc(=O)oc1 (stereo partly specified) | nt | nt | 1 | 5 | 24* | 4
